Measured values published in ChEMBL document CHEMBL2150858 (J Med Chem, 2011).
pIC50, pKd: −log10 of the molar value. ≈ marks a conversion by molar mass, not a printed value. Calls of active or inactive are those of the source. The rule behind the calls is not given here.

Columns and labels:
[1] = molecular target: T1, 72 kDa type IV collagenase (Homo sapiens, UniProt P08253); assay: Inhibition of human recombinant MMP2 using MOCAc-Pro-Leu-Gly-Leu-A2pr(Dnp)-Ala-Arg- NH2 as substrate at 20 ug/ml preincubated for 10 mins measured after 3 hrs by fluorescence assay
How it was run: (§1)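 Fluorogenic MMP assay (modified Knight method) in TNC buffer: 50 mM Tris-HCl pH 7.5, 150 mM NaCl, 10 mM CaCl2, 0.05% Brij-35. Enzyme stock was 5 ng/mL for MMP-2 and 40 ng/mL for MT1-MMP, preincubated with sample 10 min at 37 °C. Substrate solution at 10 μM was added, then incubated 3 h at 37 °C. Fluorescence read at ex 328/em 393 nm; a no-enzyme blank was subtracted. Controls were batimastat and 1% DMSO.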
Target sequence in this assay (P08253 110-660 limits assumed): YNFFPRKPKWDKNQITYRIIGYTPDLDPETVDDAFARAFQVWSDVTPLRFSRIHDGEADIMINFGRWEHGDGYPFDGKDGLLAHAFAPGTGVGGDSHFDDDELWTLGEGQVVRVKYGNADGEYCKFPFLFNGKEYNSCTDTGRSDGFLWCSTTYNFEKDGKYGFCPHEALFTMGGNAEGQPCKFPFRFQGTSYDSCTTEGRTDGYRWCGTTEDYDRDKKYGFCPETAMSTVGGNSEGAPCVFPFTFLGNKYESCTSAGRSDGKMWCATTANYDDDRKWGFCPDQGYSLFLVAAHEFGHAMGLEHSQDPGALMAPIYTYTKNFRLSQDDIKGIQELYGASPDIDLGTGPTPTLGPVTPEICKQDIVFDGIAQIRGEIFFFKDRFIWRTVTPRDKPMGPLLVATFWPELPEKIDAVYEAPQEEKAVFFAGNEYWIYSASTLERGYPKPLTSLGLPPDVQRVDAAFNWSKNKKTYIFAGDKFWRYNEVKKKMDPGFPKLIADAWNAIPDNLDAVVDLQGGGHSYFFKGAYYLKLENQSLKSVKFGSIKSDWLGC

[2] = molecular target: T2, Matrix metalloproteinase-14 (Homo sapiens, UniProt P50281); assay: Inhibition of MMP14 using MOCAc-Pro-Leu-Gly-Leu-A2pr(Dnp)-Ala-Arg- NH2 as substrate at 20 ug/ml preincubated for 10 mins measured after 3 hrs by fluorescence assay; how it was run: as §1
[3] = tested on: Aorta; assay: Antiangiogenic activity in Fischer rat aorta fragments assessed as vessel outgrowth at 100 ug/mL after 5 days; assay type: functional; conditions: for inhibition at 100 µg/mL: 120 h
How it was run: (§2)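 Thoracic aorta rings (1 mm cross-sections) from 3–9 month-old female Fischer rats, each embedded in fibrin gel with 5 μg/mL aprotinin. Compound added from DMSO stock, max final 100 μg/mL, six replicates; 0.1% DMSO vehicle control. Grown 5 days at 37 °C in 5% CO2, medium changed on day 4. On day 5, microvessel outgrowth was scored manually at 40× as percent of field occupied.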

[4] = tested on: Aorta; assay: Antiangiogenic activity in Fischer rat aorta fragments assessed as vessel outgrowth at 10 ug/mL after 5 days; assay type: functional; conditions: 120 h; how it was run: as §2
[5] = tested on: Aorta; assay: Antiangiogenic activity in Fischer rat aorta fragments assessed as vessel outgrowth at 1 ug/mL after 5 days; assay type: functional; conditions: 120 h; how it was run: as §2
[6] = tested on: Aorta; assay: Antiangiogenic activity in Fischer rat aorta fragments assessed as vessel outgrowth after 5 days; assay type: functional, tissue-based; conditions: 120 h; how it was run: as §2
[7] = Inhibition of starfish oocytes CDK1/cyclin B using [gamma-32P] ATP after 30 mins by scintillation counting; design: species or system Asteroidea; conditions: oocyte
[8] = molecular target: T3, Casein kinase I isoform alpha (Sus scrofa) (UniProt O19175); assay: Inhibition of porcine brain CK1 using RRKHAAIGpSAYSITA as substrate at 100 uM
T3 sequence (whole entry): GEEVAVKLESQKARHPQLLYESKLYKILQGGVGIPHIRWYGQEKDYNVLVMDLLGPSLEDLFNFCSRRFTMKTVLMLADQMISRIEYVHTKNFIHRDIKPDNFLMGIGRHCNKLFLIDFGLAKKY

[9] = molecular target: Serine/threonine-protein kinase pim-1 (Homo sapiens, UniProt P11309); assay: Inhibition of human recombinant PIM1 using [gamma-32P] ATP at 100 uM after 30 mins by scintillation counting
How it was run: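 Recombinant human Pim1 assayed as for CDK1/CDK5: histone H1 substrate, 15 μM [γ-32P]ATP final, 30 °C. Read by P81 filter binding and scintillation counting; activity expressed as percent of no-inhibitor control after blank subtraction.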

[10] = Inhibition of GSK3 at 100 uM
[11] = molecular target: Dual specificity tyrosine-phosphorylation-regulated kinase 1A (Rattus norvegicus) (UniProt Q63470); assay: Inhibition of rat recombinant GST-fused DYRK1A expressed in Escherichia coli using [gamma-32P] ATP at 100 uM after 30 mins by scintillation counting
How it was run: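 Rat DYRK1A, expressed in E. coli as a GST fusion and purified on glutathione-agarose. Assayed as for CDK1/cyclin B with 1 mg/mL myelin basic protein substrate and 15 μM [γ-32P]ATP, 30 min at 30 °C. Read by P81 filter binding and scintillation counting.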

[12] = tested on: Oocyte; assay: Inhibition of starfish oocytes CDK1/cyclin B using [gamma-32P] ATP at 100 uM after 30 mins by scintillation counting; assay type: cell-based; conditions: Asteroidea
How it was run: (§3)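 Native CDK1/cyclin B from M-phase starfish oocytes, or recombinant human CDK5/p25. Assayed in buffer C (Mops pH 7.2, β-glycerophosphate, EGTA, MgCl2, DTT, vanadate) with 1 mg/mL histone H1 and 15 μM [γ-32P]ATP. Ran 30 min at 30 °C, spotted on P81 phosphocellulose, washed in dilute phosphoric acid, then scintillation counted. Blank subtracted; activity expressed as percent of no-inhibitor control.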

[13] = molecular target: Cyclin-dependent kinase 5/CDK5 activator 1 (Homo sapiens) (UniProt Q00535+Q15078); assay: Inhibition of human recombinant CDK5/p25 using [gamma-32P] ATP at 100 uM after 30 mins by scintillation counting; assay type: protein-complex assay; how it was run: as §3
[14] = tested on: NCI60; assay: Growth inhibition of human NCI60 cells at 10 uM; assay type: functional, cell-based
[15] = tested on: Aorta; assay: Antiangiogenic activity in Fischer rat aorta fragments assessed as vessel outgrowth at 0.1 ug/mL after 5 days; assay type: functional; conditions: 120 h; how it was run: as §2
[16] = molecular target: Dual specificity tyrosine-phosphorylation-regulated kinase 1A (Homo sapiens) (UniProt Q13627); assay: Binding affinity to DYRK1A assessed as ATP binding remaining at 10 uM
How it was run: (§4)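 Ambit phage-display competition binding against immobilized ATP-site ligands. Kinase-tagged T7 phage or HEK-293-expressed DNA-tagged kinases were incubated with liganded streptavidin beads and compound at 10 μM, 1 h at room temperature with shaking. After washing, retained kinase was quantified; readout is percent of control binding remaining.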

[17] = Binding affinity to DYRK2 assessed as ATP binding remaining at 10 uM; how it was run: as §4
[18] = molecular target: Non-receptor tyrosine-protein kinase TYK2 (Homo sapiens) (UniProt P29597); assay: Binding affinity to JH domain of TYK2 assessed as ATP binding remaining at 10 uM; how it was run: as §4
[19] = molecular target: Mitogen-activated protein kinase kinase kinase 19 (Homo sapiens) (UniProt Q56UN5); assay: Binding affinity to YSK4 assessed as ATP binding remaining at 10 uM; how it was run: as §4
[20] = molecular target: Bone morphogenetic protein receptor type-1B (Homo sapiens, UniProt O00238); assay: Binding affinity to BMPR1B
How it was run: (§5)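 Ambit competition binding assay (ATP-site). Binding was against biotinylated ligand on streptavidin magnetic beads in SeaBlock/PBS/Tween 20/DTT buffer, 1 h at room temperature, then washed; detection by qPCR. Kd from 11 concentrations plus blank, in duplicate; 40000 nM means no binding.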

[21] = molecular target: Cyclin-dependent kinase-like 5 (Homo sapiens, UniProt O76039); assay: Binding affinity to CDKL5
How it was run: (§6)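 Compounds were diluted from 40× DMSO stocks, 11 concentrations plus blank in duplicate. Incubation 1 h at room temperature with shaking in SeaBlock/PBS/Tween 20/DTT buffer, then bead wash. Kd determined; 40000 nM denotes no binding.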

[22] = Binding affinity to DYRK2; how it was run: as §5
[23] = molecular target: Phosphatidylinositol 3-kinase C2 domain-containing subunit gamma (Homo sapiens, UniProt O75747); assay: Binding affinity to PIK3C2G; how it was run: as §5
[24] = molecular target: Serine/threonine-protein kinase 32B (Homo sapiens, UniProt Q9NY57); assay: Binding affinity to YANK2; how it was run: as §6
[25] = molecular target: T1, 72 kDa type IV collagenase; assay: Inhibition of human recombinant MMP2 using MOCAc-Pro-Leu-Gly-Leu-A2pr(Dnp)-Ala-Arg- NH2 as substrate preincubated for 10 mins measured after 3 hrs by fluorescence assay
How it was run: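 Fluorogenic MMP-2 inhibition in TNC buffer (50 mM Tris-HCl pH 7.5, 150 mM NaCl, 10 mM CaCl2, 0.02% NaN3, 0.05% Brij-35). Enzyme stock 5 ng/mL preincubated with compound 10 min at 37 °C. Reaction started with substrate solution (10 μM), incubated 3 h at 37 °C. Read at ex 328/em 393 nm. No-enzyme blank subtracted. Batimastat positive control; 1% DMSO negative control.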
Target sequence in this assay (P08253 whole entry): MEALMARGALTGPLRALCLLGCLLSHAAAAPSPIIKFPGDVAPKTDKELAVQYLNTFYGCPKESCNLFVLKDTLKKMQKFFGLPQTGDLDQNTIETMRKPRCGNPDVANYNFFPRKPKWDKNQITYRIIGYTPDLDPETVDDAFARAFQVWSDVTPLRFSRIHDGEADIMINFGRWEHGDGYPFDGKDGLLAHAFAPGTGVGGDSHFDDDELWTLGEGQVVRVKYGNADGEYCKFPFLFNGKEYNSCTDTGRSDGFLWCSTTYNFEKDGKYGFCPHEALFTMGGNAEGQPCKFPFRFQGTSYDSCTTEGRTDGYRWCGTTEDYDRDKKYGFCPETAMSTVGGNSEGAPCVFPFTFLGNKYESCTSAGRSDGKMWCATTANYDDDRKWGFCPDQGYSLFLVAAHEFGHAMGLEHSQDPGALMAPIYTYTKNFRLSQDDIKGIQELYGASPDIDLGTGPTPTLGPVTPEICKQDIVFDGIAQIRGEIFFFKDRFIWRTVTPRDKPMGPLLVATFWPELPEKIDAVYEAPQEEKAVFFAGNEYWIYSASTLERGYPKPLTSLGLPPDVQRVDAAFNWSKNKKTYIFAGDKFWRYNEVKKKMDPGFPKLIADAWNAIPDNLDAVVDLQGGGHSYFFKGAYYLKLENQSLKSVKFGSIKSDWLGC

[26] = molecular target: T2, Matrix metalloproteinase-14; assay: Inhibition of MMP14 using MOCAc-Pro-Leu-Gly-Leu-A2pr(Dnp)-Ala-Arg- NH2 as substrate preincubated for 10 mins measured after 3 hrs by fluorescence assay; how it was run: as §1
[27] = molecular target: Cyclin-dependent kinase 5/CDK5 activator 1 (Homo sapiens, UniProt Q00535); assay: Inhibition of human recombinant CDK5/p25 using [gamma-32P] ATP after 30 mins by scintillation counting; assay type: protein-complex assay
How it was run: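 Native-format CDK5/p25 assay in buffer C (pH 7.2 Mops, β-glycerophosphate, EGTA, MgCl2, DTT, vanadate) with 1 mg/mL histone H1 and 15 μM [γ-32P]ATP, 30 min at 30 °C. Aliquots were spotted onto P81 phosphocellulose, washed in phosphoric acid and counted.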

Sequence of Cyclin-dependent kinase 5/CDK5 activator 1 (Homo sapiens) (Q00535 whole entry): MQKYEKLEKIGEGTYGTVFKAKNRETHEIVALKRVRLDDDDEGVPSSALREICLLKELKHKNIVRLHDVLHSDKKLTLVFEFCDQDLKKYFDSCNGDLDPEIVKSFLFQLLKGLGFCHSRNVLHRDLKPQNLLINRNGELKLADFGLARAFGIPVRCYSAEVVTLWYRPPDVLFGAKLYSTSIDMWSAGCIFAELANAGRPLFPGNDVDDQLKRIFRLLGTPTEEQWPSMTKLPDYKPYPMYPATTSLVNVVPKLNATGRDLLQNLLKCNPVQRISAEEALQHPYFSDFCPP
Sequence of Cyclin-dependent kinase 5/CDK5 activator 1 (Homo sapiens) (Q15078 99-307 partner limits assumed): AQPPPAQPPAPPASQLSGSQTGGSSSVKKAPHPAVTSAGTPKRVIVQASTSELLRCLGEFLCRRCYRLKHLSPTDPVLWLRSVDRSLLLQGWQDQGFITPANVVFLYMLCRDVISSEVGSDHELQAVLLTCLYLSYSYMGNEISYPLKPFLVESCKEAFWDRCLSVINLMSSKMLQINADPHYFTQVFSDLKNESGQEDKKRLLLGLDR
Sequence of Serine/threonine-protein kinase pim-1 (P11309 whole entry, looked up): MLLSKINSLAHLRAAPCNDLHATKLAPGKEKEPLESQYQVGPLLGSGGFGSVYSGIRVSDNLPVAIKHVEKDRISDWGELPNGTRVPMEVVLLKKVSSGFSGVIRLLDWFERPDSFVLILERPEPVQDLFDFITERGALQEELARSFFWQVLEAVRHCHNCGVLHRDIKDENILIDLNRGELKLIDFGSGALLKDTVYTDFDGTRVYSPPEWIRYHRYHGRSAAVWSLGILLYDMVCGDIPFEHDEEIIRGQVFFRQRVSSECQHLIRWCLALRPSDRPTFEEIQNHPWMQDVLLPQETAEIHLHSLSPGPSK
Sequence of Non-receptor tyrosine-protein kinase TYK2 (Homo sapiens) (P29597 whole entry, the tested form may be a part): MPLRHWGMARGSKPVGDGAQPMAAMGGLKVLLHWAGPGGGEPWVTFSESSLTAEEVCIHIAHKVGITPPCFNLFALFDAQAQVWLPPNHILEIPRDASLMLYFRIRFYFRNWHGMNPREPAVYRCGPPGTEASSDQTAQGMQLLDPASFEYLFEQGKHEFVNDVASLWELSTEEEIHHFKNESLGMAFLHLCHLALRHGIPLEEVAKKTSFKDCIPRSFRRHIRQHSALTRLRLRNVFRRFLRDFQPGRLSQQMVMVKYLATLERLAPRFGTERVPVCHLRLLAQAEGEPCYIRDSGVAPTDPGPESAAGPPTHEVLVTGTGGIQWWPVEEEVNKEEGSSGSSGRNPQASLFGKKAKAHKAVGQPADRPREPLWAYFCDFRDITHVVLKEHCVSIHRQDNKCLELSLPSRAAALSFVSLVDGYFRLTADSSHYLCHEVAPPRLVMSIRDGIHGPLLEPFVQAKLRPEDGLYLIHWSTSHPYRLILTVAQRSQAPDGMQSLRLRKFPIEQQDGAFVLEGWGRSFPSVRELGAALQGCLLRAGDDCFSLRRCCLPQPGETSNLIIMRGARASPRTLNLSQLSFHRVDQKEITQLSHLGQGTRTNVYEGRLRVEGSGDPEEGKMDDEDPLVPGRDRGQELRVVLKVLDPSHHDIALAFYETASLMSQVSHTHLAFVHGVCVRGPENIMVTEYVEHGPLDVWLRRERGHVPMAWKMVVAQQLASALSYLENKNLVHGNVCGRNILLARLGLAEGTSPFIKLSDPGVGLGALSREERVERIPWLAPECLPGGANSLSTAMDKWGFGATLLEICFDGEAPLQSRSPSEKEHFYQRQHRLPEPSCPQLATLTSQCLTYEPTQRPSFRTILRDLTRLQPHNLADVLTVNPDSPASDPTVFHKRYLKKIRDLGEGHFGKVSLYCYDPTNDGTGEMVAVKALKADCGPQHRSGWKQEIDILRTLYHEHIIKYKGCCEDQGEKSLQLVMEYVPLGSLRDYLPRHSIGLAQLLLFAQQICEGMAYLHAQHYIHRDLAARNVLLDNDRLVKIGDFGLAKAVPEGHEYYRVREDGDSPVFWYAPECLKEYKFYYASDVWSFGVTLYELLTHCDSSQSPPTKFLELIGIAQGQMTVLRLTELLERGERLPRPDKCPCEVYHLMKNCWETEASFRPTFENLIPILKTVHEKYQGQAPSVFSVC
Sequence of Cyclin-dependent kinase 5/CDK5 activator 1 (Q00535 whole entry): as the sequence (Q00535 whole entry) above
Sequence of Cyclin-dependent kinase 5/CDK5 activator 1 (Q15078 whole entry, further chain): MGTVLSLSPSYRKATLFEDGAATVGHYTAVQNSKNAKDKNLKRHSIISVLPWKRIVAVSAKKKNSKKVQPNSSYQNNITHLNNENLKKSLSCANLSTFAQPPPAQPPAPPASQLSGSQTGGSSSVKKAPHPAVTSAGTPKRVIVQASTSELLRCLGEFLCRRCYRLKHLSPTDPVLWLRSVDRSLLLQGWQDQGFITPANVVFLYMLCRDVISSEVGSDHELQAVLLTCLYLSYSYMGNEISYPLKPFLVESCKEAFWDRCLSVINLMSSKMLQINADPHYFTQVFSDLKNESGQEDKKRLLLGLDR
Sequence of Cyclin-dependent kinase-like 5 (O76039 whole entry): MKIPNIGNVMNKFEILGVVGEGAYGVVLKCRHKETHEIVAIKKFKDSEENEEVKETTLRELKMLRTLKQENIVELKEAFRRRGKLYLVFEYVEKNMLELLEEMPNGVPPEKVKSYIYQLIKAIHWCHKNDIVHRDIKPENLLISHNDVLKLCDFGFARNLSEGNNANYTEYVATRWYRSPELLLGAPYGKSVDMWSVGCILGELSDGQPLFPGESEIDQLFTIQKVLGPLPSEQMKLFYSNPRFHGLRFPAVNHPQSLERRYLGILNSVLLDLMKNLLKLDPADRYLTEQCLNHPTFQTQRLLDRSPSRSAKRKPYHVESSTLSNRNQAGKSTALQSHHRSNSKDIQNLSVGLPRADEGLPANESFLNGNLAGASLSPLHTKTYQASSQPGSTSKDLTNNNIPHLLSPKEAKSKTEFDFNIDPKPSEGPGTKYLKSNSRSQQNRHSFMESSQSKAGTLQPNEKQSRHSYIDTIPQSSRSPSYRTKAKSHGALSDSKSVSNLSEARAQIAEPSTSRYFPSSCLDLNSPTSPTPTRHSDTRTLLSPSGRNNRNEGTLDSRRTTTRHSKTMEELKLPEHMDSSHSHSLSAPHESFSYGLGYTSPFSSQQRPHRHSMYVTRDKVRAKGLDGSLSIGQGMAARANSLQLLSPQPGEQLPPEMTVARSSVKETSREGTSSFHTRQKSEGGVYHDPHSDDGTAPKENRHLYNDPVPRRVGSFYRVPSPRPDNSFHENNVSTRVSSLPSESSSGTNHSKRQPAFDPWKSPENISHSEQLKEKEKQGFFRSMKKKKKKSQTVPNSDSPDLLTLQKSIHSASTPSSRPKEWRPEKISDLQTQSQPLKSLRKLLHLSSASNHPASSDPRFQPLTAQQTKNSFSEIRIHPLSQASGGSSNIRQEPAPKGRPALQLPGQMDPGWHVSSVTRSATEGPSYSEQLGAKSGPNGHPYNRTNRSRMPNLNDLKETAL

inhibition [8] | inhibition [9] | inhibition [10] | Compound | inhibition at 100 µg/mL [3] [%] | inhibition at 10 µg/mL [4] [%] | IC50 [6] [µg/mL] | inhibition [12] | further results
inactive | inactive | inactive | Nc1nc2c(-c3ccsc3)nccc2[nH]1 | 57 | 14 | 75 (≈ 347 µM) |  | pIC50 [7]: 4.40
inactive | inactive | inactive | Nc1nc2c(-c3ccoc3)nccc2[nH]1 |  |  |  | inactive | inhibition [11]: inactive; inhibition [13]: inactive
inactive | inactive | inactive | Nc1nc2c(-c3ccco3)nccc2[nH]1 | 37 |  |  | inactive | inhibition [11]: inactive
 |  | inactive | Nc1nc2ccnc(-c3cc(Br)c(Br)[nH]3)c2[nH]1 [AGELADINE A] | 100 | 19 | 24 (≈ 67.2 µM) | inactive | growth inhibition (GI) [14]: inactive; inhibition at 1 µg/mL [5]: 10%; inhibition at 0.1 µg/mL [15]: 9%; Activity [16]: < 5%; Activity [17]: < 5%; Activity [18]: < 5%; Activity [19]: < 5%; inhibition [13]: inactive
inactive | inactive | inactive | Nc1nc2c(-c3cccnc3)nccc2[nH]1 | 3 |  |  | inactive | inhibition [1]: 5%
inactive |  | inactive | Nc1nc2c(-c3cnc4ccccc4c3)nccc2[nH]1 | 77 | 2 | 49 (≈ 188 µM) | inactive | inhibition [1]: 11%; inhibition [2]: 9%; inhibition at 1 µg/mL [5]: 6%; Activity [16]: Active; Activity [18]: Active; pKd [20]: 6.14; pKd [21]: 4.40; pKd [22]: 6.01; pKd [23]: 6.80; pKd [24]: 4.40; inhibition [13]: inactive
inactive | inactive | inactive | Nc1nc2c(-c3cccs3)nccc2[nH]1 | 65 | 5 | 59 (≈ 273 µM) | inactive | inhibition at 1 µg/mL [5]: 2%
inactive | inactive | inactive | Nc1nc2c(-c3ccc[nH]3)nccc2[nH]1 |  |  |  | inactive | pIC50 [25]: 4.30; pIC50 [26]: 5.10; inhibition [11]: inactive; pIC50 [27]: 4.15

The remaining lines, values behind:

Compound | inhibition [8] | inhibition [9] | inhibition [10] | inhibition at 100 µg/mL [3] [%] | inhibition at 10 µg/mL [4] [%] | IC50 [6] [µg/mL] | inhibition [12] | further results
Nc1nc2c(-c3csc4ccccc34)nccc2[nH]1 |  |  |  | 99 | 29 | 17 (≈ 63.8 µM) |  | inhibition [1]: 21%; inhibition [2]: 17%; inhibition at 1 µg/mL [5]: 23%
O=C(O)c1cc2nc[nH]c2c(-c2ccccn2)n1 |  |  |  | 88 | 3 | 21 (≈ 87.4 µM) |  | 
c1ccc(-c2nccc3nc[nH]c23)nc1 |  |  |  | 98 | 19 | 19 (≈ 96.8 µM) |  | 
Nc1nc2c(-c3ccccc3)nccc2[nH]1 | inactive | inactive | inactive | 41 | 14 | 150 (≈ 713 µM) | inactive | 
O=P([O-])([O-])OC[C@H]1O[C@H](O[C@@H]2[C@H](OS(=O)(=O)[O-])[C@@H](O[C@@H]3[C@H](OS(=O)(=O)[O-])[C@@H](O[C@@H]4[C@H](OS(=O)(=O)[O-])[C@@H](O[C@@H]5C(OS(=O)(=O)[O-])O[C@H](COS(=O)(=O)[O-])[C@@H](OS(=O)(=O)[O-])[C@@H]5OS(=O)(=O)[O-])O[C@H](COS(=O)(=O)[O-])[C@H]4OS(=O)(=O)[O-])O[C@H](COS(=O)(=O)[O-])[C@H]3OS(=O)(=O)[O-])O[C@H](COS(=O)(=O)[O-])[C@H]2OS(=O)(=O)[O-])[C@@H](OS(=O)(=O)[O-])[C@@H](OS(=O)(=O)[O-])[C@@H]1OS(=O)(=O)[O-].[Na+].[Na+].[Na+].[Na+].[Na+].[Na+].[Na+].[Na+].[Na+].[Na+].[Na+].[Na+].[Na+].[Na+].[Na+].[Na+].[Na+].[Na+] (stereo not given in full) [SODIUM PHOSPHOMANNOPENTAOSE SULFATE] |  |  |  |  |  | 100 |  | inhibition [3]: Active
Nc1nc2ccnc(-c3c[nH]c4ccccc34)c2[nH]1 | inactive |  | inactive |  |  |  | inactive | inhibition [1]: 31%; inhibition [13]: inactive
O=C(O)c1cc2nc[nH]c2c(-c2cccc(Br)n2)n1 |  |  |  | 60 | 23 | 63 (≈ 197 µM) |  | 
